Assay results of several laboratories.
HDAC8: Histone deacetylase 8 (HDAC8, Homo sapiens, UniProt Q9BY41)
HTR1D: 5-hydroxytryptamine receptor 1D (HTR1D, Homo sapiens, UniProt P28221)
ALOX5: Polyunsaturated fatty acid 5-lipoxygenase (ALOX5, Homo sapiens, UniProt P09917)
OPRM1: Mu-type opioid receptor (OPRM1, Homo sapiens, UniProt P35372)

Structure (SMILES)	target	test	system	setting	inhibition
COC(=O)[C@]1(O)C[C@@H](O)[C@@H](O)[C@H](OC(=O)/C=C/c2ccc(O)c(O)c2)C1	HDAC8	enzyme activity, inhibitor		10 µM	60.5%
CCOC(=O)C1=C(C)NC(c2ccccc2)=C(C(=O)OCc2ccccc2)C1C#Cc1ccccc1 (stereo not drawn)	Adenosine receptor A3 (Mus musculus, UniProt Q61618)	ligand displacement, radioligand		10 µM, cell membranes	32%
CCN1CCN(Cc2ccc(NC(=O)c3ccc(C)c(/C=C/c4cnc5[nH]ccc5c4OC)c3)cc2C(F)(F)F)CC1	Mitogen-activated protein kinase kinase kinase 4 (MAP3K4, Homo sapiens, UniProt Q9Y6R4)	target engagement in cells, inhibitor, chemoproteomics	A-375	50 nM	-0.65%
C/C=C(/C)C(=O)O[C@@H]1[C@H](OC(C)=O)c2c(ccc3ccc(=O)oc23)OC1(C)C	HDAC8	enzyme activity, inhibitor		10 µM	40.9%
COc1cc2c3c(c1OC)-c1cc4c(cc1CC3N(C)CC2c1ccccc1)OCO4 (stereo not drawn)	HTR1D	ligand displacement, radioligand		10 µM	< 50%
CCCNc1nc2ccccc2n1Cc1ccc(Cl)cc1	HTR1D	cell-free assay		10 µM	-20.3%
Cc1occ(O)c(=O)c1C(=O)O	ALOX5	enzyme activity, inhibitor, fluorescence		1 mM	> 70%
CC1(C)CC[C@]2(C)CC[C@]3(C)C(=CC[C@@H]4[C@@]5(C)CC[C@H](O)C(C)(C)[C@@H]5CC[C@]43C)[C@@H]2C1	HDAC8	enzyme activity, inhibitor		10 µM	34.9%
O=C(c1ccc(Cl)cc1)N(Cc1ccccc1)C1CCCCC1	Substance-K receptor (TACR2, Homo sapiens, UniProt P21452)	cell-free assay		10 µM	15%
CC1(C)CC[C@]2(C)CC[C@]3(C)[C@H]4CC=C5[C@@H](CC[C@H](O)C5(C)C)[C@]4(C)CC[C@@]3(C)[C@@H]2C1	HDAC8	enzyme activity, inhibitor		10 µM	44.8%
O=C(c1ccc(F)cc1)N(Cc1ccccc1)C1CCCCC1	OPRM1	ligand displacement		10 µM	6%
CN(C)C1CCN(CC#Cc2nn(C3CCCC3)c3nc(NCc4ccccc4)ncc23)C1 (stereo not drawn)	G protein-coupled receptor kinase 4 (GRK4, Homo sapiens, UniProt P32298)	enzyme activity, inhibitor, FRET		0.1 µM	7%
CC(=O)OC1c2c(ccc3ccc(=O)oc23)OC(C)(C)C1OC(=O)C(C)(O)C(C)O (stereo not drawn)	HDAC8	enzyme activity, inhibitor		10 µM	41.2%
Oc1cccc(Nc2nc(-c3ccc(F)cc3F)cs2)c1	OPRM1	ligand displacement		10 µM	14.2%
CCc1c(O)c(=S)ccn1CC	ALOX5	enzyme activity, inhibitor, fluorescence		1 mM	> 70%
